How the values were obtained:
[1] = target: Hsp90β (Homo sapiens, UniProt P08238); test: Fluorescence polarization; type: binding; conditions: for Selectivity: Hsp90β versus Hsp90α, from FP IC50 values; for binding affinity for Hsp90β (in words): FP assay, SAR discussion
[2] = target: Hsp90α (Homo sapiens, UniProt P07900); test: Fluorescence polarization; type: binding; conditions: for binding affinity for Hsp90α (in words): FP assay, SAR discussion
[3] = system: HT29 cells; test: Cell viability assay; type: cell-based; conditions: Homo sapiens, HT-29, 72 h, read-out: HT29 [IC50 in μM]
[4] = system: NCI-H1299 cells; test: Cell viability assay; type: cell-based; conditions: Homo sapiens, NCI-H1299, 72 h, read-out: NCI—H1299 [IC50 in μM]
[5] = system: Hsp90 client proteins in HT-29 cell line; test: Western blot analysis of client proteins in HT-29 cell lysates; type: cell-based, human; conditions: HT-29, 24 h, 5-50 μM
Summary of the method: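 HT29 cells grown in RPMI with 10% FBS and 1% Pen-Strep. At ~70% confluence they were treated for 24 h with test compound (5, 10, 20, 30, 40, 50 μM) or GDA 500 nM. Cells were lysed in RIPA with protease/phosphatase inhibitors and spun 12,000g for 25 min at 4°C. BCA-normalized protein was run on 10% SDS-PAGE, transferred to PVDF, and detected with specific antibodies, HRP secondary and chemiluminescence.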

Hsp90β, sequence (P08238 whole entry): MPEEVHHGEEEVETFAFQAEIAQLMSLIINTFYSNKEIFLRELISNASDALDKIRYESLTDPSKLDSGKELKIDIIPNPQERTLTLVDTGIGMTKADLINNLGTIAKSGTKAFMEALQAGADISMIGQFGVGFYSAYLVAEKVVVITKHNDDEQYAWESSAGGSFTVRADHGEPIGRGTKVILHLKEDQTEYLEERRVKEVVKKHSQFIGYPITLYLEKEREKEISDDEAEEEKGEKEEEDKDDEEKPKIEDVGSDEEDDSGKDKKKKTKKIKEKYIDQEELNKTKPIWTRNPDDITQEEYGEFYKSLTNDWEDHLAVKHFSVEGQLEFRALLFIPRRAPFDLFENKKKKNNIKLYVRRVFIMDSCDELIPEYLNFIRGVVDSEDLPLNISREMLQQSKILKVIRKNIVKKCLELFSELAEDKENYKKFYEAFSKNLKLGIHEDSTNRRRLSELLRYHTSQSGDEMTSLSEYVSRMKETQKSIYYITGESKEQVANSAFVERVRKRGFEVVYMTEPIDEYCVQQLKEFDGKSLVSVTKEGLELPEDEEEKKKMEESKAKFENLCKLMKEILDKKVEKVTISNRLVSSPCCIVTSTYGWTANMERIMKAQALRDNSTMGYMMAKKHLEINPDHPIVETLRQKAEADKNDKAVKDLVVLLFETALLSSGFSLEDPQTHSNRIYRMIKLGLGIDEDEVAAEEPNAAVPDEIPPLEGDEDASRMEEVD

IC50 [1]	selectivity for Hsp90β versus Hsp90α [1]	Selectivity [1]	IC50 [2]	binding affinity for Hsp90α (in words) [2]	IC50 [3]	binding affinity for Hsp90β (in words) [1]	SMILES	IC50 [4]	Erk5 total level [5]	Her-2 total level [5]	Hsp70 level [5]	survivin protein expression level (Hsp90α-dependent client) [5]	Akt protein level (Hsp90β-dependent client) ([5]; dose dependent)	CDK4 protein level (Hsp90β-dependent client) ([5]; dose dependent)
0.27 ± 0.09 µM	~ 370 fold	> 370	> 100 µM	no measurable affinity	18.8 ± 2.6 µM		CC(C)c1cc(C(=O)N2Cc3ccccc3C2)c(O)c2ccoc12 [Compound 5, (4-Hydroxy-7-isopropylbenzofuran-5-yl)(isoindolin-2-yl) methanone]	17.5 ± 0.42 µM	decreased at higher concentrations	decreased at higher concentrations	appear to be induced	remained unaffected until higher concentrations	induced the degradation	induced the degradation
> 100 µM			> 100 µM		62 ± 1.42 µM		CC(C)c1cc(C(=O)N2Cc3ccccc3C2)c(O)c2cc[nH]c12 [Compound 18, (4-hydroxy-7-isopropyl-1H-indol-5-yl)(isoindolin-2-yl)methanone]	> 100 µM						
> 100 µM			> 100 µM		> 100 µM		CC(C)c1cc(C(=O)N2Cc3ccccc3C2)c(O)c2cn[nH]c12 [Compound 19, (4-Hydroxy-7-isopropyl-1H-indazol-5-yl)(isoindolin-2-yl) methanone]	> 100 µM						
> 100 µM			> 100 µM		> 100 µM		CC(C)c1cc(C(=O)N2Cc3ccccc3C2)c(O)c2[nH]nnc12 [Compound 20, (7-Hydroxy-4-isopropyl-1H-benzo[d][1,2,3]triazol-6-yl)(isoindolin-2-yl)methanone]	75 ± 21.4 µM						
0.45 ± 0.15 µM		4.9	2.22 ± 0.19 µM		93.7 ± 2.67 µM		CC(C)c1cc(C(=O)N2Cc3ccccc3C2)c(O)c2nc[nH]c12 [Compound 21, (4-Hydroxy-7-isopropyl-1H-benzo[d]imidazol-5-yl)(isoindolin-2-yl) methanone]	60 ± 10.5 µM						
0.15 ± 0.04 µM			0.79 ± 0.14 µM	strong affinity	21.7 ± 2.6 µM	strong affinity	CC(C)c1cc(C(=O)N2Cc3ccccc3C2)c(O)c2c1C(=O)CC2 [Compound 29b, 4-Hydroxy-5-(isoindoline-2-carbonyl)-7-isopropyl-2,3-dihydro-1H-inden-1-one]	10 ± 3.28 µM						
5.23 ± 0.13 µM		> 19.1	> 100 µM		59.33 ± 0.18 µM	poor binding affinity	CC(C)c1cc(C(=O)N2Cc3ccccc3C2)c(O)c2c1CCC2 [Compound 31, (4-hydroxy-7-isopropyl-2,3-dihydro-1H-inden-5-yl)(isoindolin-2-yl)methanone]	58.1 ± 0.34 µM						
8.29 ± 0.17 µM		>12	> 100 µM		51.8 ± 2.18 µM		CC(C)c1cc(C(=O)N2Cc3ccccc3C2)c(O)c2c1CC=C2 [Compound 32a, (4-Hydroxy-7-isopropyl-1H-inden-5-yl)(isoindolin-2-yl)methanone]	46.1 ± 1.11 µM						
1.86 ± 0.11 µM		> 53	> 100 µM		47.4 ± 2.94 µM		CC(C)c1cc(C(=O)N2Cc3ccccc3C2)c(O)c2c1C=CC2 [Compound 32b, (7-hydroxy-4-isopropyl-1H-inden-6-yl)(isoindolin-2-yl)methanone]	41.4 ± 1.2 µM						
8.83 ± 1.48 µM		>11	> 100 µM		60.2 ± 0.63 µM		CC1Cc2c(O)c(C(=O)N3Cc4ccccc4C3)cc(C(C)C)c2C1=O (stereo not shown) [Compound 40, 4-Hydroxy-5-(isoindoline-2-carbonyl)-7-isopropyl-2-methyl-2,3-di-hydro-1H-inden-1-one]	59 ± 1.78 µM						
0.34 ± 0.01 µM		7.1	2.42 ± 0.07 µM		58.3 ± 1.51 µM		CC(C)c1cc(C(=O)N2Cc3ccccc3C2)c(O)c2c1C(=O)C(F)C2 (stereo not shown) [Compound 42, 2-fluoro-4-hydroxy-5-(isoindoline-2-carbonyl)-7-isopropyl-2,3-di-hydro-1H-inden-1-one]	20.6 ± 0.28 µM						
18.2 ± 1.3 µM		>5	> 100 µM		> 100 µM	poor affinity	CC(C)c1cc(C(=O)N2Cc3ccccc3C2)c(O)c2c1C(=O)C(F)(F)C2 [Compound 43, 2,2-difluoro-4-hydroxy-5-(isoindoline-2-carbonyl)-7-isopropyl-2,3-dihydro-1H-inden-1-one]	> 100 µM						
19.6 ± 2.2 µM		>5	> 100 µM		75.29 ± 0.66 µM		CC(C)c1cc(C(=O)N2Cc3ccccc3C2)c(O)c2c1C(=O)C(C(F)(F)F)C2 (stereo not shown) [Compound 44, 4-Hydroxy-5-(isoindoline-2-carbonyl)-7-isopropyl-2-(trifluoromethyl)-2,3-dihydro-1H-inden-1-one]	57.8 ± 8.01 µM						
> 100 µM			> 100 µM	did not display good affinity		did not display good affinity	CC(C)c1cc(C(=O)N2Cc3ccccc3C2)c(O)c2c1C(=C(F)F)CC2 [Compound 45, (1-(difluoromethylene)-4-hydroxy-7-isopropyl-2,3-dihydro-1H-inden-5-yl)(isoindolin-2-yl)methanone]							
> 100 µM			> 100 µM	did not display good affinity	66.5 ± 1.35 µM	did not display good affinity	C=C1Cc2c(O)c(C(=O)N3Cc4ccccc4C3)cc(C(C)C)c2C1=O [Compound 46, 4-hydroxy-5-(isoindoline-2-carbonyl)-7-isopropyl-2-methylene-2,3-dihydro-1H-inden-1-one]	68.2 ± 1.2 µM						
6.75 ± 0.01 µM			43.1 ± 11.5 µM		2.33 ± 0.48 µM		CC(C)c1cc(C(=O)N2Cc3ccccc3C2)c(O)c2c1C(=O)C=C2 [Compound 50, 4-hydroxy-5-(isoindoline-2-carbonyl)-7-isopropyl-1H-inden-1-one]	1.53 ± 0.16 µM						
> 100 µM			> 100 µM		51.2 ± 2.23 µM		CC(C)c1cc(C(=O)N2Cc3ccccc3C2)c(O)c2c1C(=NO)CC2 [Compound 51, (4-hydroxy-1-(hydroxyimino)-7-isopropyl-2,3-dihydro-1H-inden-5-yl)(isoindolin-2-yl)methanone]	33.7 ± 1.78 µM						
> 100 µM			> 100 µM		51.2 ± 2.23 µM		CON=C1CCc2c(O)c(C(=O)N3Cc4ccccc4C3)cc(C(C)C)c21 [Compound 52, (4-hydroxy-7-isopropyl-1-(methoxyimino)-2,3-dihydro-1H-inden-5-yl)(isoindolin-2-yl)methanone]	86 ± 7.7 µM						
> 100 µM			> 100 µM		51.2 ± 2.23 µM		CC(C)c1cc(C(=O)N2Cc3ccccc3C2)c(O)c2c1CCCC2=O [Compound 59a, 8-hydroxy-7-(isoindoline-2-carbonyl)-5-isopropyl-3,4-dihydronaphthalen-1(2H)-one]	83.3 ± 1.31 µM						
> 100 µM			> 100 µM				CC(C)c1cc(C(=O)N2Cc3ccccc3C2)c(O)c2c1C(=O)CCC2 [Compound 59b, 5-hydroxy-6-(isoindoline-2-carbonyl)-8-isopropyl-3,4-dihydronaphthalen-1(2H)-one]							

SMILES	IC50 [1]	selectivity for Hsp90β versus Hsp90α [1]	Selectivity [1]	IC50 [2]	binding affinity for Hsp90α (in words) [2]	IC50 [3]	binding affinity for Hsp90β (in words) [1]	IC50 [4]	Erk5 total level [5]	Her-2 total level [5]	Hsp70 level [5]	survivin protein expression level (Hsp90α-dependent client) [5]	Akt protein level (Hsp90β-dependent client) ([5]; dose dependent)	CDK4 protein level (Hsp90β-dependent client) ([5]; dose dependent)
CC(C)c1cc(C(=O)N2Cc3ccccc3C2)c(O)c2c1CCC2=O [Compound 29a, 7-hydroxy-6-(isoindoline-2-carbonyl)-4-isopropyl-2,3-dihydro-1H-inden-1-one]	> 100 µM			> 100 µM	did not exhibit affinity	63.5 ± 1.69 µM	did not exhibit affinity	67.6 ± 4.13 µM						
CC(C)c1cc(C(=O)N2Cc3ccccc3C2)c(O)c2c1C(=O)C(C)(C)C2 [Compound 41, 4-hydroxy-5-(isoindoline-2-carbonyl)-7-isopropyl-2,2-dimethyl-2,3-dihydro-1H-inden-1-one]	> 100 µM			> 100 µM		54.3 ± 1.32 µM	not tolerated	51.31 ± 0.15 µM						
